This passage reports EC50 results from PubChem BioAssay AID821 (SRMLSC, 2007).

Molecules are shown by their SMILES. Calls of active or inactive are those of the source.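 Rule for the calls: active = compounds whose fitted half-maximal concentration for reducing fibroblast viability is 100 µM or lower; inactive = the rest.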

The test system of the test is LL 47 lung fibroblast viability, ATP luminescence. Kind of test: inhibition of LL 47 lung fibroblast growth, concentration-response curve, selectivity screen for endothelial cell growth inhibitor project, cellular system, ATP luminescence readout (AID 821). Put shortly: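 Assay system: LL 47 human lung fibroblast cells | Amount: 1,150 cells/well | Schedule: 72 h exposure, 37 °C | Measured by: CellTiter-Glo luminescence | Measure: Percent viability relative to untreated wells, EC50 via 4-parameter fit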
Regarding `COC(=O)C(CC(=O)c1ccc(Br)cc1)n1ccnc1` (stereo not drawn), the EC50 is 14.7 µM.

As to `CN1CCN(Cc2cc(COCc3ccccc3)c3cccnc3c2O)CC1`, the EC50 is 2.92 µM. Consider `COCCCn1[nH]c2c3c(ccc2c1=O)C(=O)c1ccccc1C3=O`, for which the concentration giving a half-maximal response (EC50) was 17 µM. With `CCOC(=O)c1cnc(-n2nc(C)cc2C)nc1NCCc1ccccc1` the figure was 14.2 µM; with `Cc1cc(C)n(S(=O)(=O)/C=C/c2ccccc2)n1`, 9.12 µM; with `CCn1c(=O)cc(C(=O)OC)sc1=Nc1ccc(F)c(F)c1`, 17.4 µM. As to `N=c1c2c(ncn1CCN1CCOCC1)Oc1ccc3ccccc3c1C2c1ccccc1` (stereo not drawn), the concentration for a half-maximal effect (EC50) was 17.5 µM. For `CN1C[C@H](CNC(=O)OCc2ccccc2)C[C@@H]2c3cccc4c3c(cn4C)C[C@H]21`, the EC50 was 15 µM.

Consider `CCOC(=O)C(C(C)=O)c1c(Br)c(O)c(O)c2c(C(=O)c3ccc(C)cc3)coc12` (stereo not drawn), for which the EC50 is 8.67 µM. With `CCCCn1c(=O)c(C(=O)Nc2cnccn2)c(O)c2ccccc21` the figure was 16.1 µM; with `N=c1n(CCN2CCCCC2)c2ccccc2n1CC(O)c1cccc(Br)c1` (stereo not drawn), 13.3 µM; with `COc1cc(/C=C(/C(=O)c2cccs2)c2nc3ccccc3[nH]2)cc(OC)c1O`, 8.69 µM.

`CCOC(=O)c1cnc(-n2nc(C)cc2C)nc1NC1CCCCC1`: the EC50 is 14.2 µM. `O=S(=O)(CCN(CCS(=O)(=O)C(F)(F)F)CC1CCCO1)C(F)(F)F` (stereo not drawn): the EC50 was 5.88 µM.

Consider `C=CCn1c(SCC(=O)c2c(N)n(CCC)c(=O)n(C)c2=O)nc2sc(CC)cc2c1=O`, for which the concentration giving a half-maximal response (EC50) was 15.3 µM.

As to `CN1CCN(CCCN2c3ccccc3Sc3ccc(C(F)(F)F)cc32)CC1`, the EC50 was 17.9 µM. With `O=C(CN1CCCC1)Nc1ccc(-c2nc3cc(NC(=O)CN4CCCC4)ccc3o2)cc1` the figure was 7.33 µM. Regarding `Cn1c(=O)n(C)c2cc(NC(=O)CCl)ccc21`, the EC50 is 10 µM. As for `CCc1ccc2c(c1)/C(=C/C(=O)c1cccs1)C(=O)N2`, the concentration giving a half-maximal response (EC50) was 3.48 µM.

Consider `COc1cccc(C(=O)Oc2c(CN3CCOCC3)cc(Cl)c3cccnc23)c1`, for which the half-maximal effective concentration (EC50) is 5.95 µM.

Turning to `Cc1nn(-c2nc3ccccc3s2)c(N)c1Sc1ccc(F)cc1`, the EC50 was 12.8 µM. For the compound `c1ccc(-c2nc(N3CCCCCC3)c3ccccc3n2)nc1`, the EC50 is 1.73 µM. With `Cc1sc2ncnc(NCC(C)(C)N3CCOCC3)c2c1C`, the EC50 is > 10 µM (inactive). For the compound `O=C(Nc1cccnc1)c1ccc(Br)s1`, the EC50 is 13.1 µM.

For the compound `CS(=O)(=O)c1nc(-c2cccs2)cc(C(F)(F)F)n1`, the 50% effective concentration (EC50) was 7.32 µM.

Turning to `CCOC(=O)c1ccccc1Nc1cn(C(C)=O)c2ccccc12`, the 50% effective concentration (EC50) is 14.5 µM. In the case of `COc1cc(/C=C/c2ccc3cccc(OC)c3n2)c(OC(C)=O)c([N+](=O)[O-])c1`, the EC50 is 17.2 µM. On to `O=c1ccsn1Cc1ccccc1`, for which the EC50 is 7.57 µM. Take `Cc1cc(NC(=O)CSc2nc3c(sc4ccccc43)c(=O)n2CCCN2CCOCC2)n[nH]1`: the EC50 was > 10 µM (inactive). Turning to `CCN1CCN(c2cc(C)c3cc(NC(=O)c4ccc(OC)c(OC)c4)ccc3n2)CC1`, the EC50 is 15.2 µM.

As for `O=C1CSC(=S)N1Cc1cccnc1`, the half-maximal effective concentration (EC50) is 9.72 µM. Turning to `Cc1cc(C)c2c(=O)n(CC(=O)NCCCN3CCN(c4ccccc4F)CC3)sc2n1`, the EC50 is 10.2 µM. `c1ccc2c(c1)oc1c(Nc3ccc(CN4CCOCC4)cc3)ncnc12`: the EC50 was 17.2 µM.

Turning to `COc1ccc(N2C(=O)CC(Sc3nnc(-c4ccccc4)o3)C2=O)cc1` (stereo not drawn), the half-maximal effective concentration (EC50) is 13.2 µM. Turning to `CC(=O)SC(C[N+](=O)[O-])c1cn(C(C)=O)c2ccccc12` (stereo not drawn), the EC50 was 11.7 µM. With `COc1ccc(CC(=O)Nc2ccc(-c3nnc(-c4ccc(C)cc4)o3)cc2)cc1` the figure was 12.8 µM; with `O=c1[nH]c2cc3c(cc2cc1C(c1nnnn1C1CCCCC1)N1CCSCC1)OCCO3` (stereo not drawn), 19.7 µM. Next, `COC(=O)Nc1ccc(S(=O)(=O)N2c3ccccc3CCC2C)cc1` (stereo not drawn): 12.5 µM. With `CCCc1[nH]nc2c1C(c1ccc(Br)s1)C(C#N)=C(N)O2` (stereo not drawn) the figure was 9.62 µM; with `N#Cc1c(NCCN)nc(-c2ccco2)c2c1CCCC2`, 11.7 µM. With `COc1cc2nc(N3CCN(C(=O)c4ccco4)CC3)nc(N)c2cc1OC`, the EC50 was 8.04 µM. As for `Oc1c(I)cc(Cl)c2cccnc12`, the half-maximal effective concentration (EC50) is 11.4 µM.

`COC(=O)C1=C(O)/C(=C\c2ccc(CNC(=O)C(=O)Nc3ccc(C)cc3)o2)N=C1C`: the EC50 is 9.27 µM. For `CN(C)C(=O)CSc1cccc2cccnc12`, the EC50 was 13.7 µM. Regarding `Oc1cccc2ccc(/C=C/c3cccs3)nc12`, the concentration giving a half-maximal response (EC50) is 9.71 µM. Next, `O=S(=O)(c1ccc2c(c1)nc(COc1ccc(Cl)cc1)n2CC1CCCO1)N1CCOCC1` (stereo not drawn): 8.4 µM. For the compound `O=C(Nc1nnc(-c2ccccc2SCc2ccccc2F)s1)Nc1ccccc1F`, the EC50 was 16.2 µM. Turning to `Cc1ccc(C)n1NC(=O)c1ccccc1O`, the EC50 is 10.3 µM.

Regarding `Cc1ccc(/C=N/Nc2ncc(Cl)cc2Cl)s1`, the half-maximal effective concentration (EC50) was 15.2 µM. Take `CCc1ccc(-c2nc(CN3CCC(C(=O)N4CCN(c5ccccc5)CC4)CC3)c(C)o2)cc1`: the EC50 is 18.7 µM.

As for `COc1cc(NC(=O)Nc2cccc(Cl)c2)c(OC)cc1NC(=O)CN1CCCCC1`, the EC50 was 20.3 µM.

As for `N=c1c2c(-c3ccccc3)c(-c3ccccc3)n(Cc3ccco3)c2ncn1Cc1ccco1`, the concentration for a half-maximal effect (EC50) is 7.06 µM. `Cc1sc2nc(SCC(=O)C(C)(C)C)n(Cc3ccco3)c(=O)c2c1C`: the EC50 was 16.9 µM. With `CCOC(=O)c1c(NC(=O)CSc2nc(C)cc(C)c2C#N)sc(C(C)=O)c1C`, the EC50 is 13.5 µM.

Regarding `COc1cc(NC(=O)c2cccs2)c(C(=O)OCC(=O)NCc2ccccc2)cc1OC`, the concentration giving a half-maximal response (EC50) was 20.6 µM.

As to `Oc1ccc(Cl)cc1-c1cc(-c2ccco2)[nH]n1`, the EC50 is > 10 µM (inactive).

Turning to `O=c1cc(-c2ccccc2)[nH]n1-c1nc2ccccc2[nH]1`, the EC50 is 5.6 µM. In the case of `CCSc1nnc(NC(=O)c2ccccn2)s1`, the EC50 is 16.5 µM. Regarding `O=C(c1nn2c(C(F)(F)F)cc(-c3ccco3)nc2c1Br)N1CCCc2ccccc21`, the EC50 was 4.78 µM. Take `COc1cc(C(=O)Oc2c(CN3CCOCC3)cc(Cl)c3cccnc23)cc(OC)c1OC`: the EC50 was 4.05 µM. Take `O=C(Nc1nc(NC(=O)c2ccco2)n(-c2ccccc2)n1)c1ccccc1`: the EC50 was 11.5 µM. Next, `Cc1ccc2oc3c(c(=O)c2c1)C(c1cccc(Br)c1)N(Cc1ccco1)C3=O` (stereo not drawn): 18.3 µM.

For `c1ccc(-c2noc(-c3ccc4c(c3)OCO4)n2)nc1`, the EC50 was 10.5 µM. For `Cn1c(=O)n(C)c2cc(C(=O)Nc3ccc4c(c3)OCO4)ccc21`, the concentration giving a half-maximal response (EC50) was 12.9 µM. Consider `Cn1c2ccccc2c(=O)c2c(=O)n(C3CCCCC3)c(-c3cccs3)nc21`, for which the concentration for a half-maximal effect (EC50) was 14.2 µM. With `O=C(Cn1c(=O)n(CCCC(=O)NC2CCCC2)c(=O)c2ccccc21)NCCC1=CCCCC1` the figure was 19.4 µM; with `O=C(Nc1ccc(-c2nc3c(ccc4ccccc43)o2)cc1)c1ccco1`, 10.9 µM. With `O=[N+]([O-])c1ccc(Sc2cccc3cccnc23)c([N+](=O)[O-])c1` the figure was 5.03 µM.
